# In the library only some 4.8% were active in any assay of this set; here they are far more common.
# Calb FLC: affects C. albicans growth with fluconazole. C. albicans CaCi-2 (fluconazole-resistant clinical isolate) + fluconazole, Alamar Blue growth, 48 h. growth inhibition, % (no concentration beside the values). 300,000 tested, 0.57% active. AID 1979;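 active means growth inhibition above about 58% in most replicates, limit read from the data, passing the limit was not always enough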;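 further: all wells also contain fluconazole at 8 µg/ml as a sub-toxic cotreatment; 0% = median of DMSO wells and 100% = median of geldanamycin control wells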
# ALR H2O2 inh: blocks human ALR sulfhydryl oxidase activity | purified ALR, DTT oxidation, H2O2 HRP-luminol luminescence | inhibition, % (test concentration not listed) | AID 485317 | 290,000 tested, 3.8% active | P55789;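 active means mean replicate inhibition above about 79%, with every replicate also reaching it, limit read from the data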
# Target sequence (P55789 whole entry, looked up): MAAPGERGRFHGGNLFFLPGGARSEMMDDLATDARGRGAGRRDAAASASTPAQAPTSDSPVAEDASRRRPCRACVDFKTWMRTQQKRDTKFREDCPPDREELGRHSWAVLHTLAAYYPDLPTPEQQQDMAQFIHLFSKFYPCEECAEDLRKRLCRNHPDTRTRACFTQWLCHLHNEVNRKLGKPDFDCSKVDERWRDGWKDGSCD
# NLRP3 yeast inh: inhibitors of NALP3 inflammasome in yeast; AID 2825; 330,000 tested, 0.39% active; Yeast reconstituted NLRP3/ASC/caspase-1, beta-gal luminescence, 24 h; inhibition, % at 10 µM;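 active means inhibition of 50% or more; inactive means inhibition below 50%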;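 further: plate controls were induced DMSO wells for no effect and uninduced yeast grown without galactose for full effect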
# ATG4B inhibitor: blocks human ATG4B protease cleavage of LC3 substrate; ATG4B cleavage of LC3-PLA2, NBD-HPC fluorescence, 1 h; inhibition, % at 8.33 µM; 340,000 tested, 0.51% active; in the data active means inhibition above about 40%
# Target sequence (Q9Y4P1 whole entry, looked up): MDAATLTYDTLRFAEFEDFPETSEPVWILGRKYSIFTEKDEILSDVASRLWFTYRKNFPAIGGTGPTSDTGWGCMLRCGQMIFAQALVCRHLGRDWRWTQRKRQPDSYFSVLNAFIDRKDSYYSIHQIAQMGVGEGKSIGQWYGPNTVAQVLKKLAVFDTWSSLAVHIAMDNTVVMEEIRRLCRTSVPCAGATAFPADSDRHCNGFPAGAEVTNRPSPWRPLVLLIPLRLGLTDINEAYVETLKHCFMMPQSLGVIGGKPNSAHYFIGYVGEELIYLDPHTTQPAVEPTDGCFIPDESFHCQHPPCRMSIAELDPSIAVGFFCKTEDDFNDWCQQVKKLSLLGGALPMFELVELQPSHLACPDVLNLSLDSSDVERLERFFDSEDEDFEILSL
# NALP1 inh: blocks the NALP1 inflammasome reconstituted in yeast | AID 2071 | inhibition, % at 10 µM | 280,000 tested, 0.61% active | S. cerevisiae NALP1/ASC/caspase-1 growth, X-gal OD620, 72 h; in the data active means inhibition mostly above about 24%, no sharp cut-off; inactive means mostly below about 32%
# UCH37 inh: human UCH37 deubiquitinating enzyme inhibition | inhibition, % (concentration not given with the values) | Q9Y5K5 | 330,000 tested, 0.33% active | purified proteasome/UCH37, Ub-AMC cleavage fluorescence;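 active means mean inhibition over replicate wells above about 20%, limit read from the data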;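 further: 0% = compound-free wells with enzyme and 100% = wells lacking proteasome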
#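 assay system = human UCH37 enzyme supplied as purified proteasome complex | amount = proteasome at 0.15 nM in the dispensed enzyme solution | schedule = 30 min compound-proteasome preincubation then 25 min substrate reaction, room temperature | measured by = fluorescence, ex 355 nm, em 460 nm | benchmarks = no-proteasome wells (full inhibition) and compound-free wells (no inhibition)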
# Active calls of the source: *; ? = inconclusive; nt = not tested or not shown; ! = not confirmed by another sample.
SMILES,Calb FLC,ALR H2O2 inh,NLRP3 yeast inh,ATG4B inhibitor,NALP1 inh,UCH37 inh
CC(C)c1ccc(NC2CCCN(C(=O)CN3C(=O)CSC3=O)C2)cc1 (stereo not given),1,98*,12,5,5,-1
O=C1CC(c2ccc(O)c(O)c2)Oc2cc(O)cc(O)c21 (stereo not given),-2,99*,4,-7,-10,-2
Cc1occc1C(=O)NN=C/C(Br)=C/c1ccccc1,nt,nt,nt,nt,nt,0
Cc1ccc(N2CCN(N=Cc3sccc3C)CC2)cc1,nt,nt,nt,nt,nt,2
CC(=NNC(=O)CNC(=O)/C=C/c1ccco1)c1ccc(Cl)cc1,nt,nt,nt,nt,nt,4
O=C(Cc1cccc2ccccc12)NN=Cc1ccc(O)c([N+](=O)[O-])c1,nt,nt,nt,nt,nt,4
COc1cccc(CN2CCN(c3ncccn3)CC2)c1,-11,-11,17,-7,6,4
O=C(NC(=S)Nc1ccccc1)c1ccc(Br)o1,6,13,38,1,-9,-1
CCNC(=O)NC(=O)C(C)Sc1ccc2c(c1)OCCO2 (stereo not given),nt,98*,0,3,-10,-1
O=C(NNC(=O)c1ccc(NC(=O)c2ccccc2)cc1)c1ccc(F)cc1,-10,-10,18,4,9,-3
C=CCn1c(SCC(=O)c2ccc(O)c(O)c2)nnc1-c1cccc(Cl)c1,nt,98*,18,-7,nt,4
COc1cc(/C=N/NC(=O)c2cc(-c3ccco3)nc3ccccc23)cc(OC)c1O,-9,97*,-13,-14,7,nt
C/C(=N/NC(=O)c1ccccn1)c1ccc(O)cc1,-18,99*,6,5,-13,nt
Cc1ccc(-c2cnc(SCCNC(=O)c3ccco3)[nH]2)cc1,7,94*,10,9,nt,1
CC(=O)Nc1ccc(S(=O)(=O)NNC(=O)c2cc3c4ccccc4n(C)c3s2)cc1,-5,98*,-7,-25,19,-9
Oc1ccc(Br)cc1-c1n[nH]c(=S)n1Cc1ccccc1,18,nt,23,-1,-15,6
COc1cccc(N2CCN(CC(=O)Nc3nnc(-c4ccccc4)s3)CC2)c1,-4,-33,32,-19,20,1
CC(=NNc1nc(N2CCCCCC2)nc(N2CCCCCC2)n1)c1ccccc1,nt,nt,nt,nt,nt,0
COc1ccccc1Nc1c2c(nc3ccccc13)CCC2,38,99*,20,-2,8,7
COCCNC(=S)NN=C(C)c1ccc(Cl)c(Cl)c1,nt,nt,nt,nt,nt,1
CCOC(=O)c1[nH]c2ccccc2c1NC(=S)Nc1ccccc1,5,98*,19,-11,20,3
COc1ccc(-c2nnc(NC(=O)c3cc(Cl)ccc3Cl)o2)cc1,83*,nt,8,-3,-12,2
CCOc1cc(CNc2ccc(N3CCOCC3)cc2)cc(Br)c1OCC,-9,99*,9,-6,40,3
Cc1cc(N)n(-c2nc3ccccc3s2)n1,18,99*,32,0,-2,-4
CCOC(=O)c1[nH]c(C)c(CCC(=O)O)c1C,-4,-6,11,0,41*!,1
SMILES,Calb FLC,ALR H2O2 inh,NLRP3 yeast inh,ATG4B inhibitor,NALP1 inh,UCH37 inh
O=C(NC(=S)NNC(=O)c1ccccc1[N+](=O)[O-])c1ccccc1,-3,96*,0,6,6,4
NS(=O)(=O)c1ccc(NC(=O)CSC2=NC(=O)C(c3ccccc3)C(=O)N2)cc1 (stereo not given),-2,99*,18,0,-6,8
Cc1ccc(C(=O)NCC(=O)OC(C)C(=O)Nc2ccc(N(C)C)cc2)s1 (stereo not given),10,99*,11,-5,2,0
O=C(C1CCN(S(=O)(=O)c2cccs2)CC1)N1CCN(c2ccccc2)CC1,-2,84*,14,1,0,2
COC(=O)c1cn(NC(=O)c2cc([N+](=O)[O-])ccc2F)c(=O)c2ccccc12,28,96*,-15,12,-10,nt
CCC(=O)N1CCc2cc(S(=O)(=O)CCC(=O)Nc3ccc(C(C)=O)cc3)ccc21,-34,34,6,2,9,1
CNC(=S)NN(c1ccccc1)c1ccccc1,1,95*,-8,-3,-3,3
Cc1cc(=O)[nH]c(N/N=C/C2=C(N3CCOCC3)C(=C\c3ccc(Cl)cc3)/CC2)n1,6,98*,6,-6,28,nt
O=C(CS(=O)(=O)c1ccccc1)Nc1ncc([N+](=O)[O-])s1,0,41,23,-2,4,8
O=C(NN=C/C=C/c1ccco1)c1cccc([N+](=O)[O-])c1,nt,nt,nt,nt,nt,4
Cc1ccc(OCC(=O)N/N=C\c2ccc(O)cc2)c([N+](=O)[O-])c1,-9,87*,1,-16,8,nt
CCOc1cc(S(=O)(=O)N2CCCC2)c(C)cc1C,5,5,39,-3,17,0
CNC(=O)c1c(NC(=O)c2ccc(N3C(=O)CCC3=O)cc2)sc2c1CCCC2,-24,97*,3,-3,-4,2
Cc1ccc(CN(C(=O)Cc2cccs2)C(C(=O)NC2CCCC2)c2ccncc2)cc1 (stereo not given),-2,-3,11,-7,1,1
Cc1cccc(C=Nn2c(C)nnc2C)c1,nt,nt,nt,nt,nt,5
Nc1nnc(N2CCc3ccccc32)s1,-2,99*,15,6,14,5
Cc1ccc2nc(SC(C)C(=O)N3CC(C)OC(C)C3)[nH]c2c1 (stereo not given),8,-8,0,-5,-21,0
CCCCCOC(=O)CC(C(=O)OCCCCC)N1CCCCC1 (stereo not given),-3,5,1,16,20,4
Cc1cc(C)c(NC(=O)C2CCCN2CCC(C)C)c(C)c1 (stereo not given),-12,nt,4,-12,-79,4
COc1cc(C=NNc2nnc3c(n2)[nH]c2ccccc23)ccc1O,nt,nt,nt,nt,nt,7
COCc1cc(Sc2ccc(Br)cc2)nc(-c2ccccc2)n1,-3,99*,22,-1,0,3
Cc1ccc2nc(N3C(=O)C(O)=C(C(=O)c4ccc(C)o4)C3c3ccco3)sc2c1 (stereo not given),nt,2,20,-30,nt,nt
COc1cc(/C=N/NC(=S)Nc2cccc(C(=O)O)c2)ccc1O,?,99*,6,-4,-2,nt
NCCCCCc1nnc(SCc2ccccc2Cl)o1,-5,13,20,-9,11,-1
CC1CN(S(=O)(=O)c2cccc(-c3csc(-c4ccccc4)n3)c2)CC(C)O1 (stereo not given),20,98*,4,-4,0,-1
CC(=O)Nc1ccc(C(C)=NNc2nc(N3CCOCC3)nc(N3CCOCC3)n2)cc1,nt,nt,nt,nt,nt,3
COC(=O)NN=Cc1c(C)nn(-c2ccccc2)c1Cl,nt,nt,nt,nt,nt,-2
O=C1C(Nc2ccc(O)cc2)=C/C(=N/S(=O)(=O)c2cccs2)c2ccccc21,28,nt,nt,29,6,nt
Oc1ccccc1C=Nn1c(-c2ccccc2)n[nH]c1=S,nt,nt,nt,nt,nt,1
COc1ccc(C=Nn2cnnc2SCc2ccccc2)cc1,nt,nt,nt,nt,nt,6

# Screening data as filed in PubChem BioAssay.
